42 molecules from ChEMBL document CHEMBL4229462, “Design and synthesis of novel anti-hyperalgesic agents based on 6-prenylnaringenin as the T-type calcium channel blockers” (Bioorg Med Chem, 2018) can be followed below.

The target in test [1] is T1, Voltage-dependent T-type calcium channel subunit alpha-1H (Homo sapiens, UniProt O95180). The test is described as follows: Inhibition of human CaV3.2 expressed in HEK293 cells assessed as suppression of T-current amplitude by measuring remaining activity at 3 uM after 10 mins by whole cell patch clamp method relative to control. It is filed as cell-based. A digest of the protocol: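 HEK293 cells stably expressing human Cav3.2 were recorded by whole-cell patch clamp, holding at −90 mV with a 30 mV test pulse evoking Ba²⁺ currents. Remaining T-current after 3 μM compound is given as % of control; some entries were measured at 1 μM.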

The target of test [2] is T1, Voltage-dependent T-type calcium channel subunit alpha-1H. The test is described as follows: Inhibition of human CaV3.2 expressed in HEK293 cells assessed as suppression of T-current amplitude after 10 mins by whole cell patch clamp method. It is filed as cell-based. The essentials:
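Whole-cell patch clamp was done on HEK293 cells stably expressing human Cav3.2. Membrane was held at −90 mV and Ba²⁺ currents were evoked by a 30 mV test pulse. IC50 was derived from T-current suppression.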

Test [3] concerns Mus musculus. Briefly: Antihyperalgesic activity in ddY mouse assessed as suppression of partial sciatic nerve ligation-induced mechanical allodynia at 10 mg/kg, ip administered 7 days by Von Frey test. The test is classed as functional, organism-based. The essentials:
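Male ddY mice (18–25 g) had the right sciatic nerve partially ligated under isoflurane and were tested one week later. Dosing was i.p. as a suspension in 0.5% carboxymethyl cellulose sodium, with vehicle-treated sham and PSNL groups. Ipsilateral hindpaw threshold was measured by von Frey up-down method before ligation and 0–90 min after injection. Data are mean with S.E.M. (5–11 mice), analysed non-parametrically.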

The subject of test [4] is Mus musculus. Briefly: Antihyperalgesic activity in ddY mouse assessed as suppression of partial sciatic nerve ligation-induced mechanical allodynia at 20 mg/kg, ip administered 7 days by Von Frey test. It is filed as functional, organism-based. A digest of the protocol: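 Male ddY mice (18–25 g) had the right sciatic nerve partially ligated under isoflurane and were tested 7 days later. Compound was suspended in 0.5% CMC-Na and given i.p. Ipsilateral hindpaw threshold was measured by von Frey up-down method before ligation and over 0–90 min post-dose. Data are mean ± S.E.M. (5–11 mice) with non-parametric statistics.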

Test [5] concerns the target Voltage-dependent T-type calcium channel subunit alpha-1G (Homo sapiens, UniProt O43497). Briefly: Inhibition of human CaV3.1 expressed in HEK293 cells assessed as suppression of T-current after 10 mins by whole cell patch clamp method. The test is classed as cell-based.
Test [6] can be described thus: Inhibition of T-type calcium channel in human Jurkat cells assessed as suppression of thapsigargin-induced intracellular calcium flux after 1 hr by indo-1 dye-based spectrofluorometric method. The test is classed as cell-based.
A short description of test [7]: Inhibition of T-type calcium channel (unknown origin). Details: species or system Homo sapiens.

Active and inactive are the calls of the source.

Voltage-dependent T-type calcium channel subunit alpha-1G, sequence (O43497 whole entry): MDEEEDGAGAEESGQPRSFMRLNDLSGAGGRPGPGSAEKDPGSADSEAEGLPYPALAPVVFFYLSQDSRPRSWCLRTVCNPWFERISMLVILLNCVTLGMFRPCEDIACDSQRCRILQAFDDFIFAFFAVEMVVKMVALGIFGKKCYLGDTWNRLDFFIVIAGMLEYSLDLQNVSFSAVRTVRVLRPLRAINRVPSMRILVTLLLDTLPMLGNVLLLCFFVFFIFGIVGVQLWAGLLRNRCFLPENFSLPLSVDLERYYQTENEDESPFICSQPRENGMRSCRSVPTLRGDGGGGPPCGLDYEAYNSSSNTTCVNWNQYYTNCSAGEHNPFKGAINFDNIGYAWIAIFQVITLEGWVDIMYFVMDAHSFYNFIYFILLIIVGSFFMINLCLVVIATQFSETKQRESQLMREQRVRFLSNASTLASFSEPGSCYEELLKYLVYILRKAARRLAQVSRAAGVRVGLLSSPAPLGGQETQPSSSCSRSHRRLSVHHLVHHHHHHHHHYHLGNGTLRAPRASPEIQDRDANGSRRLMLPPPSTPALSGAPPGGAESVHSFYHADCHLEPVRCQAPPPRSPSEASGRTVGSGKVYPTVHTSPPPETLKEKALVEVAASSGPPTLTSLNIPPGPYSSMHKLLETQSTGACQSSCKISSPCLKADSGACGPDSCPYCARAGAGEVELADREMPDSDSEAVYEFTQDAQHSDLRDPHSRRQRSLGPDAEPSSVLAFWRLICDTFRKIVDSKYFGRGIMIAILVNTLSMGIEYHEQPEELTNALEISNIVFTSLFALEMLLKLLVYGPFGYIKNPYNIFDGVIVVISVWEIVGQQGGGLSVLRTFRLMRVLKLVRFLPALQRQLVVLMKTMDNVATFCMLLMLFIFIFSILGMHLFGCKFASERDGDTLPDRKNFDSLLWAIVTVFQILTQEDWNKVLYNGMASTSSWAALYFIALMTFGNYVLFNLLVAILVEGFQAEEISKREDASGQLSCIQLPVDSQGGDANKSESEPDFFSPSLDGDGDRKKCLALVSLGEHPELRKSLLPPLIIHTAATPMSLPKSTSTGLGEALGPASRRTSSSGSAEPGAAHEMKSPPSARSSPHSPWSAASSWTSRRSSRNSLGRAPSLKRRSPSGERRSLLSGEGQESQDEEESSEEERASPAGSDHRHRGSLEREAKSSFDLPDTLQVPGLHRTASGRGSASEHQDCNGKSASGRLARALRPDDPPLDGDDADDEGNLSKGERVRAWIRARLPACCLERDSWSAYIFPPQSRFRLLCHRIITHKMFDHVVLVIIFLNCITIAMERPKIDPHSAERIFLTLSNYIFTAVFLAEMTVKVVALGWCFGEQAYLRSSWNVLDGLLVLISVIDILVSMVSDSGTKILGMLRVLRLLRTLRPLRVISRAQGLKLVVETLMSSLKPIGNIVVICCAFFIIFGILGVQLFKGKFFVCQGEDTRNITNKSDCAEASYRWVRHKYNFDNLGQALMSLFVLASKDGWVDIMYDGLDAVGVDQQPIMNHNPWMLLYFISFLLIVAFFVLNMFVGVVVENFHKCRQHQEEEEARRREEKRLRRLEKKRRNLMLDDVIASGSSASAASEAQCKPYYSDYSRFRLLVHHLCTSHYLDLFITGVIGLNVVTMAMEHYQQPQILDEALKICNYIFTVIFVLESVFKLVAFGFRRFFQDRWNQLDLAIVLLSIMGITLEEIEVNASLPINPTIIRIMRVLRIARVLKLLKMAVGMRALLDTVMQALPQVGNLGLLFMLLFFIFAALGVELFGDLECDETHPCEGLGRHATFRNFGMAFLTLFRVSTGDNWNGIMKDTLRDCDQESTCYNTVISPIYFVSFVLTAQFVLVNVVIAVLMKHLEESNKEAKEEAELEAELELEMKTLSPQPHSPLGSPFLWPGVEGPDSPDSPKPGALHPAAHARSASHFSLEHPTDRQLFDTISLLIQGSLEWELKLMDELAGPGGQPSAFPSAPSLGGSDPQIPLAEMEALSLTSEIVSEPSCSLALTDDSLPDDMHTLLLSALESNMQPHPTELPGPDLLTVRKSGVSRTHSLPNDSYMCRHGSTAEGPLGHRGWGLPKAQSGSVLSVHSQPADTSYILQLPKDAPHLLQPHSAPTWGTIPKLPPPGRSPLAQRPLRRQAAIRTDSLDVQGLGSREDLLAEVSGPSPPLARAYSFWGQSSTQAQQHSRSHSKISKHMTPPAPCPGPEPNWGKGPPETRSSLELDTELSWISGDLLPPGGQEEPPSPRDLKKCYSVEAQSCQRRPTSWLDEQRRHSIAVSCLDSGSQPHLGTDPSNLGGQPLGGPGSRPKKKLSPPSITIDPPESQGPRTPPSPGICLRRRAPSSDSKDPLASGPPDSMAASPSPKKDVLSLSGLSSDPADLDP
T1 sequence (O95180 whole entry): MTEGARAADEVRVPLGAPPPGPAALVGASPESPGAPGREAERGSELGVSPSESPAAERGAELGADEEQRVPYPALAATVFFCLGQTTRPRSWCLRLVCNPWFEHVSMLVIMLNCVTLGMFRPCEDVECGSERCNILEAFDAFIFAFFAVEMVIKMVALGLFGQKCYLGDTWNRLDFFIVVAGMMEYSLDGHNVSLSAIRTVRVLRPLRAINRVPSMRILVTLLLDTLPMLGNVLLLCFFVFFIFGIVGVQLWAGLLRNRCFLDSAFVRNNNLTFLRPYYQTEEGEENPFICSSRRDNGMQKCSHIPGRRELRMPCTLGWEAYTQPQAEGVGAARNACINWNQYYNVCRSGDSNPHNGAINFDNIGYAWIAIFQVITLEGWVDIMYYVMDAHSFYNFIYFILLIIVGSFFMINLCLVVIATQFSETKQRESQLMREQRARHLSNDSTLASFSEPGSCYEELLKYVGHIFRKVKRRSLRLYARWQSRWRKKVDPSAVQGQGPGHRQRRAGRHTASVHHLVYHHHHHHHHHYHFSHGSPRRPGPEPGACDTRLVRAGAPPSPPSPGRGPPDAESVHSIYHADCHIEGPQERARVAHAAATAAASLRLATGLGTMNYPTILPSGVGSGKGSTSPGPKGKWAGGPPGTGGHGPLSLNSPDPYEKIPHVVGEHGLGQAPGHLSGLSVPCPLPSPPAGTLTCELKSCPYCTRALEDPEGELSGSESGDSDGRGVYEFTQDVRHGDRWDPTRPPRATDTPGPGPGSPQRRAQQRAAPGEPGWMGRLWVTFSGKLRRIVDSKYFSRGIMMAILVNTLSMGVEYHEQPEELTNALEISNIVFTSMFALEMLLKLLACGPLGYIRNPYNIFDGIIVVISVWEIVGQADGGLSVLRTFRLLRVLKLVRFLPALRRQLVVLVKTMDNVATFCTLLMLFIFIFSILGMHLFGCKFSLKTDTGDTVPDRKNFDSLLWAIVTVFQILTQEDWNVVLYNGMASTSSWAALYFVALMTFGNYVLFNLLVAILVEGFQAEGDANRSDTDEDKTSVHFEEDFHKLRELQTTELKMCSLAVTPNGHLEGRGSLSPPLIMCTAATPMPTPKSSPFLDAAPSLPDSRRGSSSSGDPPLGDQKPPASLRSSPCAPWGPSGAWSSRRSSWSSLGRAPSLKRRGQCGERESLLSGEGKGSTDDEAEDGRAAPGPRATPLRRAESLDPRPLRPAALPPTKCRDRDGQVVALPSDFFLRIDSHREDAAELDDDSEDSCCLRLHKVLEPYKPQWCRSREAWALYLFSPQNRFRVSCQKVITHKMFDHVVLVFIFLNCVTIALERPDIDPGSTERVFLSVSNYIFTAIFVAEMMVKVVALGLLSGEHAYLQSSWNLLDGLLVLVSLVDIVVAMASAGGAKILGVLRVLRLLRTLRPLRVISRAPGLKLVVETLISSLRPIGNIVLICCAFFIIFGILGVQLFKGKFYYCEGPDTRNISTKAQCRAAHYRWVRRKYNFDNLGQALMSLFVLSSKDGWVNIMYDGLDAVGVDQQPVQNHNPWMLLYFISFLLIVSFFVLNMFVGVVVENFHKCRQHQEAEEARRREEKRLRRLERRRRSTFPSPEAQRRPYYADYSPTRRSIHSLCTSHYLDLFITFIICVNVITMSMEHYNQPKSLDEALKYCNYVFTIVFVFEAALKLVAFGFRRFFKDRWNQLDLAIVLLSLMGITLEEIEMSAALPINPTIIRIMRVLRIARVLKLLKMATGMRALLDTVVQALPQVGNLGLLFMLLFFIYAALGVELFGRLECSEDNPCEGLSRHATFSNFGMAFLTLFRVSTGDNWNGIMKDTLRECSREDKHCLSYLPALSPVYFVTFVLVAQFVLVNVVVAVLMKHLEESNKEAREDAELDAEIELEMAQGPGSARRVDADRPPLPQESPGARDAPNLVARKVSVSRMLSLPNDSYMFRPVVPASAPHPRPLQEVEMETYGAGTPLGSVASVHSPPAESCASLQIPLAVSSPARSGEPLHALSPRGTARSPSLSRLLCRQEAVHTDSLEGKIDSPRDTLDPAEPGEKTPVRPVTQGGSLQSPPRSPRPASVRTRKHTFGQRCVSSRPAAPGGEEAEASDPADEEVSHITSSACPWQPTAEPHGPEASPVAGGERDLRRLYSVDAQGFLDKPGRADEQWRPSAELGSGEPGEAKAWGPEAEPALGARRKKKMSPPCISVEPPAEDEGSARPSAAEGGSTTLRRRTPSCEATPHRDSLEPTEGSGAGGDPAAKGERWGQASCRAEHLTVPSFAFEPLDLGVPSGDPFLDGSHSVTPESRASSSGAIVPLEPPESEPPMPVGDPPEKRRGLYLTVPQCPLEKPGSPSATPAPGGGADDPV

For `CC(C)=CCc1c(O)cc2c(c1O)C(=O)CC(c1ccccc1)O2` (configuration not stated), the Activity in test [1] stood at 72.6%. For `CC(C)=CCc1c(O)cc2c(c1O)C(=O)CC(c1cccc(O)c1)O2` (configuration not stated), in test [1], the Activity was 2.09%. Moreover, the concentration for half-maximal inhibition (IC50) in test [2] was found to be 1020 nM. With `CCC(=CCc1c(O)cc2c(c1O)C(=O)CC(c1ccccc1O)O2)CC` (configuration not stated), the Activity in test [1] came to 0.33%. The IC50 in test [2] is 390 nM. The outcome in the test on Mus musculus [3] and with Mus musculus [4] was Active. Take `C=CCc1ccc2c(c1O)C(=O)CC(c1ccc(OC)cc1)O2` (configuration not stated): the Activity in test [1] came out at 59%. Still for that read-out and setting: as for `C=CCc1c(O)cc2c(c1O)C(=O)CC(c1ccc(OC)cc1)O2` (configuration not stated), the figure is 50.8%; as for `CCCC(=CCc1c(O)cc2c(c1O)C(=O)CC(c1ccc(O)cc1)O2)CCC` (configuration not stated), 36.8%.

Take `CC(C)=CCc1c(O)cc2c(c1O)C(=O)CC(c1ccc(O)cc1)O2` (racemic): in test [1], the Activity was determined as 12.8%. In addition, the IC50 in test [2] and in test [5] was 1000 nM each time. The result in the test on Mus musculus [3] was inactive. `C=CCc1ccc2c(c1O)C(=O)CC(c1ccccc1O)O2` (configuration not stated): the Activity in test [1] is 32%. `C=CCc1c(O)cc2c(c1O)C(=O)CC(c1cc(O)cc(O)c1)O2` (configuration not stated): the Activity in test [1] was 74.8%.

For the molecule `C=CCc1ccc2c(c1O)C(=O)CC(c1ccc(Cl)cc1)O2` (configuration not stated), the Activity in test [1] was found to be 35.9%. As to `CC(C)=CCc1c(O)cc(O)c2c1O[C@H](c1ccc(O)cc1)CC2=O`, the IC50 in test [2] and in test [5] was 1000 nM each time. Turning to `CCC(=CCc1c(O)cc2c(c1O)C(=O)CC(c1ccc(O)cc1)O2)CC` (configuration not stated), the Activity in test [1] turned out to be 22.2%. In test [2], the IC50 came out at 260 nM. In the same order, the values of `CC(C)CCc1c(O)cc2c(c1O)C(=O)CC(c1ccc(O)cc1)O2` (configuration not stated) are 1.69% and 480 nM.

As to `CCC(=CCc1ccc2c(c1O)C(=O)CC(c1ccccc1O)O2)CC` (configuration not stated), the Activity in test [1] came out at 16.1%. Same read-out and setting: then `COc1ccc(C2CC(=O)c3c(cc(O)c(CC=C(C)C)c3O)O2)cc1` (configuration not stated), with 47.6%; and `CC(C)=CCc1ccc2c(c1O)C(=O)CC(c1ccc(C)cc1)O2` (configuration not stated), with 103%. Take `C=CCc1c(O)cc2c(c1O)C(=O)CC(c1cccc(O)c1O)O2` (configuration not stated): the Activity in test [1] came out at 83.8%. Consider `O=C1CC(c2ccc(O)cc2)Oc2cc(O)c(CC=C3CCCC3)c(O)c21` (configuration not stated), for which the Activity in test [1] is 1.44%. For the same molecule, the IC50 in test [2] stood at 460 nM. Regarding `O=C1CC(c2ccc(O)cc2)Oc2cc(O)c(CCC3CCCC3)c(O)c21` (configuration not stated), the Activity in test [1] was determined as 5.42%. Besides, the IC50 in test [2] was found to be 500 nM. As for `COCC(=O)O[C@]1(CCN(C)CCCc2nc3ccccc3[nH]2)CCc2cc(F)ccc2[C@@H]1C(C)C` [MIBEFRADIL], the half-inhibitory concentration (IC50) in test [6] is 1000 nM. As for `C=CCc1c(O)cc2c(c1O)C(=O)CC(c1ccc(Cl)cc1)O2` (configuration not stated), in test [1], the Activity was determined as 51.9%. Consider `C=CCc1c(O)cc2c(c1O)C(=O)CC(c1ccccc1)O2` (configuration not stated), for which the Activity in test [1] came out at 70.1%. Still for that read-out and setting: then `C=CCc1ccc2c(c1O)C(=O)CC(c1ccc(OCC)cc1)O2` (configuration not stated), with 65.2%. Regarding `CC(C)=CCc1c(O)cc2c(c1O)C(=O)CC(c1ccccc1O)O2` (configuration not stated), the Activity in test [1] was determined as 2.04%. For the same molecule, the half-inhibitory concentration (IC50) in test [2] is 640 nM.

On to `CC(C)=CCc1c(O)cc2c(c1O)C(=O)CC(c1cccc(O)c1O)O2` (configuration not stated), for which, in test [1], the Activity came out at 67.1%.

For `CC(C)=CCc1c(O)cc2c(c1O)C(=O)CC(c1cc(O)cc(O)c1)O2` (configuration not stated), in test [1], the Activity was 80.9%. Take `CCC1(C)CC(=O)NC1=O` (configuration not stated) [ETHOSUXIMIDE]: in test [7], the 50% inhibitory concentration (IC50) came out at 600000 nM. Regarding `C=CCc1c(O)cc2c(c1O)C(=O)CC(c1ccc(O)c(O)c1)O2` (configuration not stated), the Activity in test [1] stood at 86.7%.

On to `COc1ccc(C2CC(=O)c3c(ccc(CC=C(C)C)c3O)O2)cc1` (configuration not stated), for which the Activity in test [1] was 81.9%.

For the molecule `C=CCc1ccc2c(c1O)C(=O)CC(c1ccc(C)cc1)O2` (configuration not stated), in test [1], the Activity stood at 72.7%. Still for that read-out and setting: then `CCOc1ccc(C2CC(=O)c3c(ccc(CC=C(CC)CC)c3O)O2)cc1` (configuration not stated), with 57.8%; and `C=CCc1c(O)cc2c(c1O)C(=O)CC(c1ccccc1O)O2` (configuration not stated), with 63%; and `CC(C)=CCc1c(O)cc2c(c1O)C(=O)CC(c1c(O)cccc1O)O2` (configuration not stated), with 10.3%. Still for that read-out and setting: then `CC(C)=CCc1c(O)cc2c(c1O)C(=O)CC(c1ccc(O)c(O)c1)O2` (configuration not stated), with 14.7%; and `CC(C)=CCc1ccc2c(c1O)C(=O)CC(c1ccccc1)O2` (configuration not stated), with 100%. Take `CC(C)=CCc1ccc2c(c1O)C(=O)CC(c1ccccc1O)O2` (configuration not stated): the Activity in test [1] was 3.77%. Also, the IC50 in test [2] worked out at 1250 nM. As for `C=C(C)[C@H](CC=C(C)C)Cc1c(O)cc(O)c2c1O[C@H](c1ccc(O)cc1O)CC2=O` [SOPHORAFLAVANONE G], the IC50 in test [2] and in test [5] was 1000 nM throughout. In the case of `CC(C)=CCc1ccc2c(c1O)C(=O)CC(c1ccc(Cl)cc1)O2` (configuration not stated), the Activity in test [1] was determined as 78.5%.

`C=CCc1c(O)cc2c(c1O)C(=O)CC(c1cccc(O)c1)O2` (configuration not stated): in test [1], the Activity is 76.8%. For `C=CCc1ccc2c(c1O)C(=O)CC(c1ccccc1)O2` (configuration not stated), the Activity in test [1] was 90.1%. On to `CCC(CC)CCc1c(O)cc2c(c1O)C(=O)CC(c1ccc(O)cc1)O2` (configuration not stated), for which the Activity in test [1] turned out to be 10.1%.

For the molecule `CC(C)=CCc1c(O)cc2c(c1O)C(=O)CC(c1ccc(Cl)cc1)O2` (configuration not stated), the Activity in test [1] amounted to 59.7%.
